This is an account of results in ChEMBL document CHEMBL4808182, “Discovery of the Soluble Guanylate Cyclase Activator Runcaciguat (BAY 1101042)” (J Med Chem, 2021).

Data set [1] can be described thus: Oral bioavailability in Wistar rat at 0.3 mg/kg measured up to 24 hrs by LC-MS analysis. It counts as ADME, organism-based. The settings on record: in vivo.
Data set [2] is described as follows: Half life in Beagle dog at 0.3 mg/kg, iv measured up to 24 hrs by LC-MS analysis. The settings on record: in vivo. It counts as ADME, organism-based, Canis lupus familiaris.
Data set [3] deals with Rattus norvegicus. In words: In vivo activation of sGC in po dosed renin-transgenic rat carrying [RenTG(mRRen2)27] gene assessed as decrease in proteinuria pretreated with NO-synthase inhibitor L-NAME followed by compound administration twice daily for 21 days. It is filed as functional, organism-based. The settings on record: dose 1-10 mg/kg, time 21.0 day. In short, it runs like this: (§1)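 L-NAME-treated renin transgenic rats were dosed BID. At study end, protein-to-creatinine ratio (mg/mmol) came from urinary protein and creatinine. Creatinine clearance (mL/min) came from plasma and urinary creatinine plus urine volume.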

Data set [4] in a line: Induction of CYP3A4 in human hepatocytes using phenacetin as substrate incubated for 60 mins by LC-MS/MS analysis. The settings on record: 1 h.
Data set [5] can be described thus: Volume of distribution at steady state in Wistar rat at 0.3 mg/kg, iv measured up to 24 hrs by LC-MS analysis. It counts as ADME, organism-based. The settings on record: in vivo, read-out: Vdss.
Data set [6] has as its target T1, Guanylate cyclase soluble subunit alpha-1 (Rattus norvegicus) (UniProt P19686).
T1 sequence (whole entry): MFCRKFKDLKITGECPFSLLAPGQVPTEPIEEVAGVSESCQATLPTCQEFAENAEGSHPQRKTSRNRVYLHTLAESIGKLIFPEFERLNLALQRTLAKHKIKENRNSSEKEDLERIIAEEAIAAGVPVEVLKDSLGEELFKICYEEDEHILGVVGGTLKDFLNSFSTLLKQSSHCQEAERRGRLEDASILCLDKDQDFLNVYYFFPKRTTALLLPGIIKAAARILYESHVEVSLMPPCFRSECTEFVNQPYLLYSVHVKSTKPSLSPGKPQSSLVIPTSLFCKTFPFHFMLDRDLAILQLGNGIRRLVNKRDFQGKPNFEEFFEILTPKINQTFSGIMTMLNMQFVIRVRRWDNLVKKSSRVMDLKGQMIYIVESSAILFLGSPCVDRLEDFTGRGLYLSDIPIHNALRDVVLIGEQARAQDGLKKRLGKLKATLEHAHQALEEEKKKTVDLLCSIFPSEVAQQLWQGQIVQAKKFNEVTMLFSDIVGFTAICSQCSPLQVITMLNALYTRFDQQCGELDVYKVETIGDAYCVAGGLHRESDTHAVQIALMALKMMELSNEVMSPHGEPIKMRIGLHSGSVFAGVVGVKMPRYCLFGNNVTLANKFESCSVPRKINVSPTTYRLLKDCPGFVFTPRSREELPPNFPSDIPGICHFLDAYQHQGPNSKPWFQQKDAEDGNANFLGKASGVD
As to the kind of experiment: Activation of recombinant rat sGC alpha1 subunit expressed in CHO cells assessed as induction of [32P-cGMP] formation using alpha-[32P-GTP] as substrate measured after 6 mins by luminescence assay. It is filed as cell-based. The settings on record: filed as activator.

Data set [7] has as its system Rattus norvegicus. As to the kind of experiment: Effect on tachycardia reflex in normotensive Wistar rat at 1 to 10 mg/kg, po by radiotelemetry. It is filed as functional, organism-based. The settings on record: dose 1-10 mg/kg. In short, it runs like this: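 Conscious normotensive rats with telemetric implants received oral doses of 1, 3 or 10 mg/kg. Mean arterial pressure and heart rate were recorded continuously beyond 24 h.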

For data set [8], the species on record is Rattus norvegicus. As to the kind of experiment: Effect on heart rate in Wistar rat. It is filed as functional. In short, it runs like this: (§2)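 Rat hearts in Langendorff perfusion were exposed to 10 nM–10 μM. Coronary perfusion pressure, heart rate, LVDP and +dp/dt were recorded.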
Data set [9] deals with Rattus norvegicus. In words: In vivo activation of sGC in po dosed renin-transgenic rat carrying [RenTG(mRRen2)27] gene assessed as increase in creatinine clearance pretreated with NO-synthase inhibitor L-NAME followed by compound administration twice daily for 21 days. The settings on record: dose 1-10 mg/kg, time 21.0 day. It is filed as functional, organism-based. In short, it runs like this: as §1

Data set [10] is filed under the species Rattus norvegicus. In words: Effect on contractility in Wistar rat. It is filed as functional. In short, it runs like this: as §2
A short description of data set [11]: Oral bioavailability in cynomolgus monkey at 0.1 mg/kg measured up to 24 hrs by LC-MS analysis. It is filed as ADME, organism-based, Macaca fascicularis. The settings on record: in vivo.
A short description of data set [12]: Blood clearance in Wistar rat at 0.3 mg/kg, iv measured up to 24 hrs by LC-MS analysis. It is filed as ADME, organism-based. The settings on record: whole blood. In short, it runs like this:
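Rats dosed iv at 0.3 mg/kg; blood clearance determined.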

The target in data set [13] is T1, Guanylate cyclase soluble subunit alpha-1 (Rattus norvegicus). As to the kind of experiment: Activation of recombinant rat sGC alpha1 subunit expressed in CHO cells assessed as induction of [32P-cGMP] formation at 0.01 to 100 uM using alpha-[32P-GTP] as substrate measured after 6 mins in presence of ODQ by luminescence assay. It is filed as cell-based. The settings on record: filed as activator, dose 0.01-100 µM.

The nature of data set [14]: Volume of distribution at steady state in Beagle dog at 0.3 mg/kg, iv measured up to 24 hrs by LC-MS analysis. It counts as ADME, organism-based, Canis lupus familiaris. The settings on record: in vivo, read-out: Vdss.
Data set [15] is described as follows: Blood clerance in cynomolgus monkey at 0.1 mg/kg, iv measured up to 24 hrs by LC-MS analysis. It is filed as ADME, organism-based, Macaca fascicularis. The settings on record: whole blood.
In data set [16] the target is T1, Guanylate cyclase soluble subunit alpha-1 (Rattus norvegicus). As to the kind of experiment: Activation of recombinant rat sGC alpha1 subunit expressed in CHO cells assessed as induction of [32P-cGMP] formation at 0.01 to 100 uM using alpha-[32P-GTP] as substrate measured after 6 mins in presence of NO by luminescence assay. The settings on record: filed as activator, dose 0.01-100 µM.

The source made the active and inactive calls.

In the case of `C[C@H]([C@H](C(=O)Nc1cc([C@@H](CC(=O)O)C2CC2)ccc1Cl)c1ccc(Cl)cc1)C(F)(F)F` [RUNCACIGUAT], the bioavailability in data set [1] was found to be 95%; in data set [11], 81%. In data set [2], this compound showed a half-life of 4.3 h. For the same compound, the Activity result in the data set on Rattus norvegicus [3] is “Dose-Dependent Effect”; in data set [4], 256 nM; with Rattus norvegicus [9], “Dose-Dependent Effect”. Further, the Vd in data set [5] worked out at 1.4 L/kg; in [14] it was 2.8 L/kg. Besides, in [6], the MEC came to 1.8 nM. Further, the result (in the data set with Rattus norvegicus [7]; in data set [13]; in [16]) was Active. Also, the outcome in the data set filed under Rattus norvegicus [8] and in the data set filed under Rattus norvegicus [10] was inactive. In addition, the clearance is 3.5 mL/min/kg in data set [12] and 2.67 mL/min/kg in data set [15].

The bioavailability is the share of a dose that reaches the circulation, judged against a reference dose that is usually intravenous. One may read the half-life as the time needed for the level to fall by half in the phase considered. Usually clearance stands for the volume of plasma or blood freed of the substance per unit of time.
